The subject of one test is Plasmodium falciparum. Description: Antiprotozoal activity against chloroquine and pyrimethamine-resistant Plasmodium falciparum K1. In kind it is functional, organism-based. In outline:
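Read-out was IC50 against the K1 strain of P. falciparum, which is resistant to chloroquine and pyrimethamine. The table footnote gives values from two independent experiments.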

Test [1] deals with Trypanosoma brucei rhodesiense. The experiment in a line: Antiprotozoal activity against Trypanosoma brucei rhodesiense STIB900. In kind it is functional, organism-based.
The test system of a further test is L6. Description: Cytotoxicity against rat L6 cells. In kind it is cell-based.

SMILES strings stand for the structures.

With `O=C(OC1CC2(N3CCCC3)CC(c3ccccc3)C1C(c1ccccc1)C2)c1ccc(Cl)cc1` (stereo in doubt; 5b), the values for the concentration for half-maximal inhibition (IC50) (in the test on Plasmodium falciparum; in test [1]; with L6 (l6)) were 0.47 µM, 6.27 µM and 74.9 µM, respectively.

For the compound `O=C(OC1CC2(N3CCCC3)CC(c3ccccc3)C1C(c1ccccc1)C2)c1ccccc1` (stereo in doubt; 4b), the IC50 came to 4.5 µM with Plasmodium falciparum, 4.95 µM in test [1] and 5.08 µM in the test on L6 (l6).

In the case of `CN(C)C12CC(OC(=O)c3cccnc3)C(C(c3ccccc3)C1)C(c1ccccc1)C2` (stereo in doubt; 6a), the half-maximal inhibitory concentration (IC50) was 1.49 µM with Plasmodium falciparum, 15.9 µM in test [1] and 171 µM with L6 (l6).

Take `O=C(OC1CC2(N3CCCCC3)CC(c3ccccc3)C1C(c1ccccc1)C2)c1ccncc1` (racemic; 7c): the IC50 in the test with Plasmodium falciparum is 0.65 µM; in test [1] it was 16.9 µM; in the test on L6 (l6), 113 µM.

On to `O=C(OC1CC2(N3CCCC3)CC(c3ccccc3)C1C(c1ccccc1)C2)c1ccc(Cl)cc1` (racemic), for which the IC50 stood at 0.76 µM in the test on Plasmodium falciparum (Plasmodium falciparum, K1); 0.86 µM in test [1]; 7.31 µM with L6 (l6).

Take `CN(C)C12CC(OC(=O)c3ccccc3)C(C(c3ccccc3)C1)C(c1ccccc1)C2` (racemic): the IC50 stood at 1.18 µM with Plasmodium falciparum; 1.12 µM in test [1] (Trypanosoma brucei); 6.02 µM with L6 (Rattus norvegicus, L6).

As to `CN(C)C12CC(OC(=O)c3cccnc3)C(C(c3ccccc3)C1)C(c1ccccc1)C2` (racemic), the IC50 came out at 0.5 µM in the test on Plasmodium falciparum, 1.52 µM in test [1] and 12.2 µM in the test with L6 (l6).

Consider `O=C(OC1CC2(N3CCCC3)CC(c3ccccc3)C1C(c1ccccc1)C2)c1cccnc1` (racemic), for which the IC50 is 2.34 µM with Plasmodium falciparum; 1.07 µM in test [1] (Trypanosoma brucei); 18.7 µM in the test with L6 (Rattus norvegicus, L6).

`CN(C)C12CC(OC(=O)c3ccncc3)C(C(c3ccccc3)C1)C(c1ccccc1)C2` (racemic; 7a): the IC50 in the test on Plasmodium falciparum was found to be 1.14 µM; in test [1] it was 3.16 µM; in the test on L6 (l6) it was 26.1 µM.

In the case of `CN(C)C12CC(OC(=O)c3ccccc3)C(C(c3ccccc3)C1)C(c1ccccc1)C2` (stereo in doubt; 4a), the values for the IC50 (in the test on Plasmodium falciparum; in test [1]; with L6 (l6)) were 2.47 µM, 1.53 µM and 9.88 µM, respectively.

On to `CN(C)C12CC(OC(=O)c3ccc(Cl)cc3)C(C(c3ccccc3)C1)C(c1ccccc1)C2` (stereo in doubt; 5a), for which the IC50 with Plasmodium falciparum was found to be 0.55 µM; in test [1], 1.06 µM; with L6 (l6) it was 9.46 µM.

Turning to `CN(C)C12CC(OC(=O)c3ccncc3)C(C(c3ccccc3)C1)C(c1ccccc1)C2` (racemic; 11a), the values for the IC50 (in the test on Plasmodium falciparum; in test [1] (Trypanosoma brucei); with L6 (l6)) were 0.49 µM, 1.68 µM and 12.5 µM, respectively.

Regarding `OC1CC2(N3CCCCC3)CC(c3ccccc3)C1C(c1ccccc1)C2` (racemic), the IC50 amounted to 2.77 µM in the test on Plasmodium falciparum; 13.1 µM in test [1]; 34.3 µM with L6 (Rattus norvegicus, L6).

On to `O=C(OC1CC2(N3CCCCC3)CC(c3ccccc3)C1C(c1ccccc1)C2)c1ccc(Cl)cc1` (stereo in doubt; 5c), for which the figures for the half-inhibitory concentration (IC50) (in the test on Plasmodium falciparum; in test [1]; with L6 (l6)) were 0.79 µM, 37.6 µM and 104 µM, respectively.

For the compound `O=C(OC1CC2(N3CCCCC3)CC(c3ccccc3)C1C(c1ccccc1)C2)c1ccccc1` (racemic), the IC50 is 0.77 µM with Plasmodium falciparum (Plasmodium falciparum, K1); 3.12 µM in test [1]; 17.2 µM in the test with L6 (l6).

`OC1CC2(N3CCCC3)CC(c3ccccc3)C1C(c1ccccc1)C2` (racemic): the concentration for half-maximal inhibition (IC50) was 1.23 µM with Plasmodium falciparum (Plasmodium falciparum, K1); 2.53 µM in test [1] (Trypanosoma brucei); 35.4 µM in the test with L6 (Rattus norvegicus, L6).

As to `O=C(OC1CC2(N3CCCC3)CC(c3ccccc3)C1C(c1ccccc1)C2)c1ccncc1` (racemic; 11b), the IC50 came to 4.49 µM in the test on Plasmodium falciparum; 1.44 µM in test [1]; 26.9 µM in the test on L6 (Rattus norvegicus, L6).

As for `O=C(OC1CC2(N3CCCCC3)CC(c3ccccc3)C1C(c1ccccc1)C2)c1ccncc1` (racemic; 11c), the IC50 in the test with Plasmodium falciparum (Plasmodium falciparum, K1) came to 0.62 µM; in test [1], 3.35 µM; in the test on L6 (l6) it was 21.3 µM.

Regarding `O=C(OC1CC2(N3CCCCC3)CC(c3ccccc3)C1C(c1ccccc1)C2)c1ccc(Cl)cc1` (racemic), the IC50 in the test on Plasmodium falciparum (Plasmodium falciparum, K1) is 1.12 µM; in test [1] it was 1.76 µM; with L6 (l6), 23 µM.

Take `O=C(OC1CC2(N3CCCC3)CC(c3ccccc3)C1C(c1ccccc1)C2)c1ccncc1` (racemic; 7b): the IC50 in the test on Plasmodium falciparum turned out to be 0.86 µM; in test [1] it was 3.49 µM; in the test on L6 (l6), 27.4 µM.

For the compound `O=C(OC1CC2(N3CCCCC3)CC(c3ccccc3)C1C(c1ccccc1)C2)c1cccnc1` (stereo in doubt; 6c), the half-maximal inhibitory concentration (IC50) in the test with Plasmodium falciparum (Plasmodium falciparum, K1) was determined as 0.48 µM; in test [1] (Trypanosoma brucei), 70.9 µM; in the test with L6 (l6) it was 0.87 µM.

For `CN(C)C12CC(O)C(C(c3ccccc3)C1)C(c1ccccc1)C2` (racemic), the results for the IC50 (in the test on Plasmodium falciparum; in test [1]; in the test with L6 (l6)) were 13.1 µM, 3.64 µM and 158 µM, respectively.

For the compound `O=C(OC1CC2(N3CCCC3)CC(c3ccccc3)C1C(c1ccccc1)C2)c1cccnc1` (stereo in doubt; 6b), the concentration for half-maximal inhibition (IC50) in the test with Plasmodium falciparum was determined as 0.2 µM; in test [1], 0.62 µM; in the test with L6 (l6), 24.4 µM.

On to `O=C(OC1CC2(N3CCCCC3)CC(c3ccccc3)C1C(c1ccccc1)C2)c1cccnc1` (racemic), for which, in the test with L6 (l6), the IC50 is 21.3 µM.

For `CN(C)C12CC(OC(=O)c3ccc(Cl)cc3)C(C(c3ccccc3)C1)C(c1ccccc1)C2` (racemic), the IC50 in the test with Plasmodium falciparum is 1.11 µM; in test [1] (Trypanosoma brucei) it was 2.04 µM; in the test with L6 (l6), 4.35 µM.

As to `O=C(OC1CC2(N3CCCCC3)CC(c3ccccc3)C1C(c1ccccc1)C2)c1ccccc1` (stereo in doubt; 4c), the IC50 in the test with Plasmodium falciparum worked out at 0.66 µM; in test [1] it was 15 µM; in the test on L6 (l6), 97.3 µM.

In the case of `O=C(OC1CC2(N3CCCC3)CC(c3ccccc3)C1C(c1ccccc1)C2)c1ccccc1` (racemic), the IC50 worked out at 0.8 µM in the test on Plasmodium falciparum; 0.96 µM in test [1]; 8.41 µM in the test with L6 (Rattus norvegicus, L6).

Broadly, the IC50 is the concentration needed to halve the response being measured. A higher IC50 goes with a need for much substance.

For the origin of these results see ChEMBL document CHEMBL1149817, “Epimers of bicyclo[2.2.2]octan-2-ol derivatives with antiprotozoal activity” (Eur J Med Chem, 2008).
